# Laboratory results published in ChEMBL document CHEMBL1949672 (J Med Chem, 2012).
# How the values were obtained:
# Adenosine receptor A3 = target: T1, Adenosine receptor A3 (Homo sapiens, UniProt P0DMS8); test: Displacement of [125I]N6-(4-amino-3-iodobenzyl)adenosine-5'-N-methyluronamide from human A3 adenosine receptor expressed in CHO cell membranes after 60 mins
# T1 sequence (P0DMS8 whole entry): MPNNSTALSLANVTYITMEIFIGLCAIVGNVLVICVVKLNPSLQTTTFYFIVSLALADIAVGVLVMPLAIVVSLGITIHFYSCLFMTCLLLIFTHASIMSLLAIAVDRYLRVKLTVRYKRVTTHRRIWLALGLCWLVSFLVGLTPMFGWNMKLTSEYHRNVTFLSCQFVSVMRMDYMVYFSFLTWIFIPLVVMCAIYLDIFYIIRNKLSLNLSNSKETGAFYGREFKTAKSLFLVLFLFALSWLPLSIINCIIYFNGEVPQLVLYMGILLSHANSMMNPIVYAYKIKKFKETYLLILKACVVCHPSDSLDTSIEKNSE
# Adenosine receptor A2a [1] = target: T2, Adenosine receptor A2a (Homo sapiens, UniProt P29274); test: Agonist activity at human A2A adenosine receptor expressed in CHO cells assessed as stimulation of forskolin-induced cAMP production at 10 uM preincubated for 45 mins prior forskolin treatment measured after 15 mins by liquid scintillation spectrometry relative to 2-[p-(2-carboxyethyl)phenylethylamino]-5'-N-ethylcarboxamido-adenosine; assay type: functional, cell-based
# How it was run: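 CHO cells expressing human A2A AR; test compound at a single concentration of 10 µM; cyclic AMP production measured and expressed as mean percentage of the response to the full agonist CGS21680 (10 µM).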
# Adenosine receptor A1 = target: T3, Adenosine receptor A1 (Homo sapiens, UniProt P30542); test: Displacement of [3H]N6-phenylisopropyladenosine from human A1 adenosine receptor expressed in CHO cell membranes after 60 mins
# T3 sequence (P30542 whole entry): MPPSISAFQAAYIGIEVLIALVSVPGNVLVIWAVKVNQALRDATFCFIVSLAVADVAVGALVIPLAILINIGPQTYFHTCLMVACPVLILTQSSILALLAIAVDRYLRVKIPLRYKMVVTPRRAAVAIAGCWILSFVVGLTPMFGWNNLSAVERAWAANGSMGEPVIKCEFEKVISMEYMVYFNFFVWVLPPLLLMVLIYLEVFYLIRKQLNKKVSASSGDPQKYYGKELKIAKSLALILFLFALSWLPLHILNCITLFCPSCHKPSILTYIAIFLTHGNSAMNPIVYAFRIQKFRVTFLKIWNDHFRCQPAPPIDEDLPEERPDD
# How it was run: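 Membranes (40 µg/tube) from CHO cells stably expressing human A1 AR were incubated with 1 nM [3H]R-PIA in 50 mM Tris·HCl pH 7.4 with 10 mM MgCl2, at 25°C for 60 min. Nonspecific binding was defined with 10 µM CPA.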
# Adenosine receptor A2a [2] = target: T2, Adenosine receptor A2a; test: Displacement of [3H]2-[p-(2-carboxyethyl)phenylethylamino]-5'-N-ethylcarboxamido-adenosine from human A2A adenosine receptor expressed in HEK293 cell membranes after 60 mins
# [3] = Displacement of [1251]PAPAAPEC from A2A adenosine receptor expressed in bovine striatal membranes after 1 hr by gamma counting; assay type: cell membranes, Bos taurus, Striatum, Membrane
# Adenosine receptor A2a [4] = target: T2, Adenosine receptor A2a; test: Binding affinity to A2A adenosine receptor
# T2 sequence (P29274 whole entry): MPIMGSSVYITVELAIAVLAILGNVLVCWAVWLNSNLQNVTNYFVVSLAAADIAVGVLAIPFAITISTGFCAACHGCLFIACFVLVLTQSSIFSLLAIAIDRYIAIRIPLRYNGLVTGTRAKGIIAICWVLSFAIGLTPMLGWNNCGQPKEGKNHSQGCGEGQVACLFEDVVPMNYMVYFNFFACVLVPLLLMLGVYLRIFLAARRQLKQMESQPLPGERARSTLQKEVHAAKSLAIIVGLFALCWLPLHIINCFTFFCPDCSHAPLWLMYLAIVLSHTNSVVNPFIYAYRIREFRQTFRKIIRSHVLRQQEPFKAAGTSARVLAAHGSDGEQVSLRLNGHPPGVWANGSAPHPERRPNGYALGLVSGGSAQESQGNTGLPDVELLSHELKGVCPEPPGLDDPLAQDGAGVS
SMILES,Ki (Adenosine receptor A3) [nM],Emax (Adenosine receptor A2a [1]) [%],Ki (Adenosine receptor A1) [nM],Ki (Adenosine receptor A2a [2]) [nM],Ki [3] [nM],Ki (Adenosine receptor A2a [4]) [nM]
CCNC(=O)[C@H]1O[C@@H](n2cnc3c(N)nc(NCCc4ccc(CCC(=O)N[C@@H](Cc5c[nH]c6ccccc56)C(=O)OC)cc4)nc32)[C@H](O)[C@@H]1O,140,104,1670,87.2,,
CCNC(=O)[C@H]1O[C@@H](n2cnc3c(N)nc(NCCc4ccc(CCC(=O)N[C@@H](CCCNC(=N)N)C(=O)O)cc4)nc32)[C@H](O)[C@@H]1O,,94.5,,,,
CCNC(=O)[C@H]1O[C@@H](n2cnc3c(N)nc(NCCc4ccc(CCC(=O)NCCNC(=S)Nc5ccc(N=C=S)cc5)cc4)nc32)[C@H](O)[C@@H]1O,,,,,7.1,
CCNC(=O)[C@H]1O[C@@H](n2cnc3c(N)nc(NCCc4ccc(CCC(=O)N[C@H](CCCN=C(N)N)C(=O)O)cc4)nc32)[C@H](O)[C@@H]1O,220,,990,50,,
CCNC(=O)[C@H]1O[C@@H](n2cnc3c(N)nc(NCCc4ccc(CCC(=O)N[C@@H](CCCN=C(N)N)C(=O)O)cc4)nc32)[C@H](O)[C@@H]1O,620,,1110,100,,
O=C(NCCN1CCCCC1)c1nc(NCC(c2ccccc2)c2ccccc2)c2ncn([C@@H]3O[C@H](CO)[C@@H](O)[C@H]3O)c2n1,,,,,,20.1
CCNC(=O)[C@H]1O[C@@H](n2cnc3c(N)nc(NCCc4ccc(CCC(=O)N[C@@H](CC(=O)O)C(=O)O)cc4)nc32)[C@H](O)[C@@H]1O,1460,94.8,1900,180,,
CCNC(=O)[C@H]1O[C@@H](n2cnc3c(N)nc(NCCc4ccc(CCC(=O)N[C@H](Cc5c[nH]cn5)C(=O)O)cc4)nc32)[C@H](O)[C@@H]1O,320,106,350,40,,
CCNC(=O)[C@H]1O[C@@H](n2cnc3c(N)nc(NCCc4ccc(CCC(=O)N[C@H](Cc5c[nH]c6ccccc56)C(=O)O)cc4)nc32)[C@H](O)[C@@H]1O,520,113,2160,130,,
CCNC(=O)[C@H]1O[C@@H](n2cnc3c(N)nc(NCCc4ccc(CCC(=O)N[C@@H](Cc5ccccc5)C(=O)OC)cc4)nc32)[C@H](O)[C@@H]1O,,111,1080,160,,
CCNC(=O)[C@H]1O[C@@H](n2cnc3c(N)nc(NCCc4ccc(CCC(=O)N[C@@H](Cc5cnc[nH]5)C(=O)O)cc4)nc32)[C@H](O)[C@@H]1O,830,,1000,110,,
CCNC(=O)[C@H]1O[C@@H](n2cnc3c(N)nc(NCCc4ccc(CCC(=O)N[C@H](Cc5ccccc5)C(=O)OC)cc4)nc32)[C@H](O)[C@@H]1O,,92.6,1230,84.3,,
CCNC(=O)[C@H]1C[C@@H](n2cnc3c(N[C@H](CC)Cc4sccc4Cl)ccnc32)[C@H](O)[C@@H]1O,,,,,,56
CCNC(=O)[C@H]1O[C@@H](n2cnc3c(N)nc(NCCc4ccc(CCC(=O)N[C@@H](Cc5ccccc5)C(=O)O)cc4)nc32)[C@H](O)[C@@H]1O,260,103,640,63.7,,
CCNC(=O)[C@H]1O[C@@H](n2cnc3c(N)nc(NCCc4ccc(CCC(=O)N[C@H](Cc5c[nH]c6ccccc56)C(=O)OC)cc4)nc32)[C@H](O)[C@@H]1O,250,119,1610,130,,
CCNC(=O)[C@H]1O[C@@H](n2cnc3c(N)nc(NCCc4ccc(CCC(=O)N[C@H](CC(=O)O)C(=O)O)cc4)nc32)[C@H](O)[C@@H]1O,790,94.3,1180,110,,
CCNC(=O)[C@H]1O[C@@H](n2cnc3c(N)nc(NCCc4ccc(CCC(=O)N[C@H](CCCNC(=N)N)C(=O)O)cc4)nc32)[C@H](O)[C@@H]1O,,94.7,,,,
CCNC(=O)[C@H]1O[C@@H](n2cnc3c(N)nc(NCCc4ccc(CCC(=O)N[C@@H](Cc5c[nH]cn5)C(=O)O)cc4)nc32)[C@H](O)[C@@H]1O,,105,,,,
COc1cc(OC)cc([C@@H](CNc2ncnc3c2ncn3[C@@H]2O[C@H](CO)[C@@H](O)[C@H]2O)c2ccccc2C)c1,,,,,,168
CCNC(=O)[C@H]1O[C@@H](n2cnc3c(N)nc(NCCc4ccc(CCC(=O)N[C@H](Cc5ccccc5)C(=O)O)cc4)nc32)[C@H](O)[C@@H]1O,140,93.4,550,34,,
CCNC(=O)[C@H]1O[C@@H](n2cnc3c(N)nc(NCCc4ccc(CCC(=O)N[C@@H](Cc5c[nH]c6ccccc56)C(=O)O)cc4)nc32)[C@H](O)[C@@H]1O,200,95.8,1060,71.7,,
